{"source": "ChEMBL document CHEMBL4049428", "about": "“Exploring Derivatives of Quinazoline Alkaloid l-Vasicine as Cap Groups in the Design and Biological Mechanistic Evaluation of Novel Antitumor Histone Deacetylase Inhibitors” (J Med Chem, 2017)", "key": {"Histone deacetylase 1": {"target": "Histone deacetylase 1 (Homo sapiens, UniProt Q13547)", "sequence (Q13547 whole entry)": "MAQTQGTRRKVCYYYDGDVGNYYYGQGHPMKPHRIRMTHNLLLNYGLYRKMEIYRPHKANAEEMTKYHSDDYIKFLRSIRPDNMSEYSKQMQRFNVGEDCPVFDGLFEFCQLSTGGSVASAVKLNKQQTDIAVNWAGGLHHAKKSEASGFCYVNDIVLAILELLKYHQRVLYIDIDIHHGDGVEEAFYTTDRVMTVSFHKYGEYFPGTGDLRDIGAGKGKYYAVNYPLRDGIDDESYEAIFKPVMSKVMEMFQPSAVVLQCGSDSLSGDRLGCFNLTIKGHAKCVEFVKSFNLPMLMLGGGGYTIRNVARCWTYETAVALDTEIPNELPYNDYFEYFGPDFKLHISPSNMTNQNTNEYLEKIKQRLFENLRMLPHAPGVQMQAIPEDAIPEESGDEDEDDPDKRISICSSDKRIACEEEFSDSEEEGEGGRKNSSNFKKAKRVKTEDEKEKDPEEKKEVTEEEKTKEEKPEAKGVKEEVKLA", "assay": "Inhibition of HDAC 1 in human HeLa nuclear extract using HDAC substrate-3 measured after 60 mins by fluorometric analysis"}, "Histone deacetylase 3": {"target": "Histone deacetylase 3 (Homo sapiens, UniProt O15379)", "sequence (O15379 whole entry)": "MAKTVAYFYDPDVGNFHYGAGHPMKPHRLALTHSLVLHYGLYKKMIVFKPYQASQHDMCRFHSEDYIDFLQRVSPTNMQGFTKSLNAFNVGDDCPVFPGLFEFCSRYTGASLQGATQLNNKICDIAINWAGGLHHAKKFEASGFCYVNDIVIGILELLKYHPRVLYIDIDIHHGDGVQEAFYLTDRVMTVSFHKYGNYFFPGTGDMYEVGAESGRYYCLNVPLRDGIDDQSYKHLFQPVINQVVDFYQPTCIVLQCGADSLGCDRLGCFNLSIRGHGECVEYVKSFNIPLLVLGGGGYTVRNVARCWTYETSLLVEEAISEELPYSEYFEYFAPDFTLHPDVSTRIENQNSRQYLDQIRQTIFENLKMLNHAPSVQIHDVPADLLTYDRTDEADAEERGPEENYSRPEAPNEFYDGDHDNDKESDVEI", "assay": "Inhibition of HDAC 3 in human HeLa nuclear extract using HDAC substrate-3 measured after 60 mins by fluorometric analysis"}, "Histone deacetylase 4": {"target": "Histone deacetylase 4 (Homo sapiens, UniProt P56524)", "sequence (P56524 whole entry)": "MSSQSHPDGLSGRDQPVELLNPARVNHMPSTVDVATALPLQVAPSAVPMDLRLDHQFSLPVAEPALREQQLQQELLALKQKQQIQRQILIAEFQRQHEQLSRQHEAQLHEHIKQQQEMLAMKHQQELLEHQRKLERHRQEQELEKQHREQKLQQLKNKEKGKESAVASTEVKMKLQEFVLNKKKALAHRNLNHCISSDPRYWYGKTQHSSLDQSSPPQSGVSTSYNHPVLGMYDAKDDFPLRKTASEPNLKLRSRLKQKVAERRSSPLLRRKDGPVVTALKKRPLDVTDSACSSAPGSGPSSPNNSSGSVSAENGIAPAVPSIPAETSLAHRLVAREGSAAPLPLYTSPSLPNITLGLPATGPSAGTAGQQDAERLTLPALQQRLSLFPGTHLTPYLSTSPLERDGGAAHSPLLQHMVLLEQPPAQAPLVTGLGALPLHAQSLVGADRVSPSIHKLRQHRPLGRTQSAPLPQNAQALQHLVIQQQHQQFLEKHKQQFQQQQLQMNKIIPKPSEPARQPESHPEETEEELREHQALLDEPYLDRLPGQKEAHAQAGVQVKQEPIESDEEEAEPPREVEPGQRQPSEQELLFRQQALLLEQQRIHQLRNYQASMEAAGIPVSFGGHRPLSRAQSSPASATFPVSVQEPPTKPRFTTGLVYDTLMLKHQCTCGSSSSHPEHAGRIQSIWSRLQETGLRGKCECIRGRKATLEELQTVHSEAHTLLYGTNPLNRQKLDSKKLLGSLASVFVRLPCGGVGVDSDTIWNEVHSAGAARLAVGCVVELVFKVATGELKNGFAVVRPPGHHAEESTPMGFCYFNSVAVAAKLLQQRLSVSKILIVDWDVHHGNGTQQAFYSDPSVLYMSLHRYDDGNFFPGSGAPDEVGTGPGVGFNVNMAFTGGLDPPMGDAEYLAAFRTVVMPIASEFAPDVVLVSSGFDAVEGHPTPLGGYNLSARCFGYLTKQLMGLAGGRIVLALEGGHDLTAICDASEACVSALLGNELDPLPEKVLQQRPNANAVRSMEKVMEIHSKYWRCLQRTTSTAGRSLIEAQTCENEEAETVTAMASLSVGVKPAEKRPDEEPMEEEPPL", "assay": "Inhibition of HDAC 4 in human HeLa nuclear extract using fluorogenic HDAC class 2A substrate measured after 60 mins by fluorometric analysis"}, "Histone deacetylase 11": {"target": "Histone deacetylase 11 (Homo sapiens, UniProt Q96DB2)", "sequence (Q96DB2 whole entry)": "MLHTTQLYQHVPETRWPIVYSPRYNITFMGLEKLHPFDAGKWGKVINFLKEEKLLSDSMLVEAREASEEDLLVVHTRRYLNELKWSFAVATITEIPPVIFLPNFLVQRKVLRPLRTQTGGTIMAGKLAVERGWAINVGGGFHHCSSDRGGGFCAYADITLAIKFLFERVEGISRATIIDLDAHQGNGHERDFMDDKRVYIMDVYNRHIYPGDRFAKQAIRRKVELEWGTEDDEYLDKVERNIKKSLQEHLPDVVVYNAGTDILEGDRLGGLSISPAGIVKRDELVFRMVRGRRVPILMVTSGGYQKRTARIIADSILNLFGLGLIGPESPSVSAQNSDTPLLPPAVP", "assay": "Inhibition of HDAC 11 in human HeLa nuclear extract using fluorogenic HDAC class 2A substrate measured after 60 mins by fluorometric analysis"}, "HL-60 [1]": {"system": "HL-60", "assay": "Cytotoxicity against human HL60 cells assessed as growth inhibition at 10 uM after 48 hrs by MTT assay", "type": "functional", "conditions": "HL-60, 48 h, read-out: GI", "summary_of_the_method": "(§1)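 MTT assay, 48 h exposure; adherent lines seeded 12 h and suspension lines 4 h before compound. Media: RPMI-1640/10% FCS (THP-1, HL-60, Colo-205, Caco-2, A549), DMEM/10% FCS (A549, MIAPaCa-2, MCF-7). MTT 4 h, formazan dissolved in DMSO, absorbance 570 nm. Mean ± S.D of three experiments in triplicate; SAHA 5 µM reference.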"}, "COLO 205 [2]": {"system": "COLO 205", "assay": "Cytotoxicity against human COLO205 cells assessed as growth inhibition at 10 uM after 48 hrs by MTT assay", "type": "functional", "conditions": "COLO 205, 48 h, read-out: GI", "summary_of_the_method": "as §1"}, "MIA PaCa-2 [3]": {"system": "MIA PaCa-2", "assay": "Cytotoxicity against human MIAPaCa2 cells assessed as growth inhibition at 10 uM after 48 hrs by MTT assay", "type": "functional", "conditions": "MIA PaCa-2, 48 h, read-out: GI", "summary_of_the_method": "as §1"}, "THP-1": {"system": "THP-1", "assay": "Cytotoxicity against human THP1 cells assessed as growth inhibition after 48 hrs by MTT assay", "type": "functional, cell-based", "conditions": "THP-1, 48 h"}, "HL-60 [4]": {"system": "HL-60", "assay": "Cytotoxicity against human HL60 cells assessed as growth inhibition after 48 hrs by MTT assay", "type": "functional, cell-based", "conditions": "HL-60, 48 h"}, "MOLT-4 [5]": {"system": "MOLT-4", "assay": "Cytotoxicity against human MOLT4 cells assessed as growth inhibition after 48 hrs by MTT assay", "type": "functional, cell-based", "conditions": "MOLT-4, 48 h"}, "COLO 205 [6]": {"system": "COLO 205", "assay": "Cytotoxicity against human COLO205 cells assessed as growth inhibition after 48 hrs by MTT assay", "type": "functional, cell-based", "conditions": "COLO 205, 48 h"}, "MIA PaCa-2 [7]": {"system": "MIA PaCa-2", "assay": "Cytotoxicity against human MIAPaCa2 cells assessed as growth inhibition after 48 hrs by MTT assay", "type": "functional, cell-based", "conditions": "MIA PaCa-2, 48 h", "summary_of_the_method": "as §1"}, "A549": {"system": "A549", "assay": "Cytotoxicity against human A549 cells assessed as growth inhibition after 48 hrs by MTT assay", "type": "functional, cell-based", "conditions": "A549, 48 h"}, "MCF7": {"system": "MCF7", "assay": "Cytotoxicity against human MCF7 cells assessed as growth inhibition after 48 hrs by MTT assay", "type": "functional, cell-based", "conditions": "MCF7, 48 h"}, "Homo sapiens [8]": {"organism": "Homo sapiens", "assay": "Inhibition of HDAC in human HL60 cells assessed as increase in acetylated H3K18 levels after 48 hrs by Western blot analysis", "type": "cell-based", "summary_of_the_method": "(§2)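 Cells seeded 2-4 h, treated 48 h with graded compound concentrations (SAHA control); histones acid-extracted (HEPES pH 9 buffer, 0.2 N HCl, 1 h on ice), Bradford-normalised, resolved on 18% SDS gels, blotted to PVDF, probed for acetyl-H3K18 and acetyl-H4K5 with H3 and β-actin loading controls; ECL detection.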"}, "Homo sapiens [9]": {"organism": "Homo sapiens", "assay": "Inhibition of HDAC in human MOLT4 cells assessed as increase in acetylated H3K18 levels after 48 hrs by Western blot analysis", "type": "cell-based", "summary_of_the_method": "as §2"}, "Homo sapiens [10]": {"organism": "Homo sapiens", "assay": "Inhibition of HDAC in human HL60 cells assessed as increase in acetylated H4K5 levels after 48 hrs by Western blot analysis", "type": "cell-based", "summary_of_the_method": "as §2"}, "MCF-10A": {"system": "MCF-10A", "assay": "Cytotoxicity against human MCF10A cells assessed as growth inhibition after 48 hrs by MTT assay", "type": "ADME, cell-based"}, "HL-60 [11]": {"system": "HL-60", "assay": "Induction of mitochondrial membrane potential loss in human HL60 cells at 1 uM measured after 48 hrs by Rh123 dye-based flow cytometric analysis (reference value: 5.6%)", "type": "functional", "summary_of_the_method": "(§3)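 Cells seeded in 6-well plates 2-4 h, then 48 h with compound; Rh-123 1 µM added for the final half hour; cells centrifuged, washed twice in PBS, resuspended in PBS, and Ψm loss quantified by flow cytometry as percentage of cells.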"}, "HL-60 [12]": {"system": "HL-60", "assay": "Induction of mitochondrial membrane potential loss in human HL60 cells assessed as intact mitochondrial membrane potential at 1 uM measured after 48 hrs by Rh123 dye-based flow cytometric analysis (reference value: 91.3%)", "type": "functional", "summary_of_the_method": "as §3"}, "HL-60 [13]": {"system": "HL-60", "assay": "Induction of mitochondrial membrane potential loss in human HL60 cells assessed as intact mitochondrial membrane potential at 0.125 uM measured after 48 hrs by Rh123 dye-based flow cytometric analysis (reference value: 91.3%)", "type": "functional", "summary_of_the_method": "as §3"}, "HL-60 [14]": {"system": "HL-60", "assay": "Induction of mitochondrial membrane potential loss in human HL60 cells at 5 uM measured after 48 hrs by Rh123 dye-based flow cytometric analysis (reference value: 5.6%)", "type": "functional", "summary_of_the_method": "as §3"}, "HL-60 [15]": {"system": "HL-60", "assay": "Induction of mitochondrial membrane potential loss in human HL60 cells assessed as intact mitochondrial membrane potential at 5 uM measured after 48 hrs by Rh123 dye-based flow cytometric analysis (reference value: 91.3%)", "type": "functional", "summary_of_the_method": "as §3"}, "HL-60 [16]": {"system": "HL-60", "assay": "Induction of mitochondrial membrane potential loss in human HL60 cells at 10 uM measured after 48 hrs by Rh123 dye-based flow cytometric analysis (reference value: 5.6%)", "type": "functional", "summary_of_the_method": "as §3"}, "MOLT-4 [17]": {"system": "MOLT-4", "assay": "Induction of mitochondrial membrane potential loss in human MOLT4 cells assessed as intact mitochondrial membrane potential at 1 uM measured after 48 hrs by Rh123 dye-based flow cytometric analysis (reference value: 90.4%)", "type": "functional", "summary_of_the_method": "as §3"}, "MOLT-4 [18]": {"system": "MOLT-4", "assay": "Induction of mitochondrial membrane potential loss in human MOLT4 cells at 10 uM measured after 48 hrs by Rh123 dye-based flow cytometric analysis (reference value: 90.4%)", "type": "functional", "summary_of_the_method": "as §3"}, "HL-60 [19]": {"system": "HL-60", "assay": "Induction of reactive oxygen species in human HL60 cells at 10 uM measured after 48 hrs by H2DCFDA dye-based flow cytometric analysis (reference value: 0.4%)", "type": "functional"}, "MOLT-4 [20]": {"system": "MOLT-4", "assay": "Induction of reactive oxygen species in human MOLT4 cells at 0.125 uM measured after 48 hrs by H2DCFDA dye-based flow cytometric analysis (reference value: 1.1%)", "type": "functional"}, "HL-60 [21]": {"system": "HL-60", "assay": "Induction of autophagy in human HL60 cells assessed as acidic vacuole formation in cytoplasm at 10 uM after 48 hrs by acridine orange dye-based fluorescent microscopic analysis", "type": "functional, cell-based", "summary_of_the_method": "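Cells treated 48 h with a range of compound concentrations, SAHA 1.0 µM as positive control; acridine orange 1 µg/ml added 15 min before end at 37°C; cells washed in PBS and acidic vacuoles viewed by fluorescence microscopy.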"}, "MOLT-4 [22]": {"system": "MOLT-4", "assay": "Induction of autophagy in human MOLT4 cells assessed as intracellular LC-3B distribution at 10 uM after 48 hrs by DAPI dye-based immunofluorescent microscopic analysis", "type": "functional, cell-based", "summary_of_the_method": "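After 48 h treatment (SAHA 1.0 µM control), cells put on poly-lysine coverslips, fixed 15 min in 4% paraformaldehyde, permeabilised with 0.1% Triton X-100, blocked in 10% BSA; anti-LC-3B 1:100 for 1 h, Alexa Fluor 488 secondary 1:500 for 1 h, DAPI 1 µg/ml counterstain; imaged with 60X oil objective.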"}}, "note": "The source made the active and inactive calls. The rule behind the calls is not given here."}
{"smiles": "O=C(CCCCCCC(=O)Nc1ccccc1CN1CC[C@H](O)C1)NO", "values": [{"measurement": "IC50", "setting": "Histone deacetylase 1", "result": 415, "unit": "nM"}, {"measurement": "IC50", "setting": "Histone deacetylase 3", "result": 368, "unit": "nM"}, {"measurement": "IC50", "setting": "Histone deacetylase 4", "result": 7120, "unit": "nM"}, {"measurement": "IC50", "setting": "Histone deacetylase 11", "result": "> 10000", "unit": "nM"}, {"measurement": "inhibition of growth at 10 µM", "setting": "HL-60 [1]", "result": 95, "unit": "%"}, {"measurement": "inhibition of growth at 10 µM", "setting": "COLO 205 [2]", "result": 92, "unit": "%"}, {"measurement": "inhibition of growth at 10 µM", "setting": "MIA PaCa-2 [3]", "result": 93, "unit": "%"}, {"measurement": "IC50", "setting": "THP-1", "result": 1300, "unit": "nM"}, {"measurement": "IC50", "setting": "HL-60 [4]", "result": 1000, "unit": "nM"}, {"measurement": "IC50", "setting": "MOLT-4 [5]", "result": 810, "unit": "nM"}, {"measurement": "IC50", "setting": "COLO 205 [6]", "result": 600, "unit": "nM"}, {"measurement": "IC50", "setting": "MIA PaCa-2 [7]", "result": 1000, "unit": "nM"}, {"measurement": "IC50", "setting": "A549", "result": 7000, "unit": "nM"}, {"measurement": "IC50", "setting": "MCF7", "result": 1500, "unit": "nM"}, {"measurement": "inhibition", "setting": "Homo sapiens [8]", "result": "Dose-dependent effect"}, {"measurement": "inhibition", "setting": "Homo sapiens [9]", "result": "Dose-dependent effect"}, {"measurement": "inhibition", "setting": "Homo sapiens [10]", "result": "Dose-dependent effect"}, {"measurement": "IC50", "setting": "MCF-10A", "result": 37000, "unit": "nM"}, {"measurement": "Activity", "setting": "HL-60 [11]", "result": 6.2, "unit": "%"}, {"measurement": "Activity", "setting": "HL-60 [12]", "result": 90.4, "unit": "%"}, {"measurement": "Activity", "setting": "HL-60 [13]", "result": 89, "unit": "%"}, {"measurement": "Activity", "setting": "HL-60 [14]", "result": 12.1, "unit": "%"}, {"measurement": "Activity", "setting": "HL-60 [15]", "result": 82.6, "unit": "%"}, {"measurement": "Activity", "setting": "HL-60 [16]", "result": 32, "unit": "%"}, {"measurement": "Activity", "setting": "MOLT-4 [17]", "result": 95.1, "unit": "%"}, {"measurement": "Activity", "setting": "MOLT-4 [18]", "result": 32.5, "unit": "%"}, {"measurement": "Activity", "setting": "HL-60 [19]", "result": 0.1, "unit": "%"}, {"measurement": "Activity", "setting": "MOLT-4 [20]", "result": 1.3, "unit": "%"}, {"measurement": "Activity", "setting": "HL-60 [21]", "result": "Active"}, {"measurement": "Activity", "setting": "MOLT-4 [22]", "result": "Active"}]}
